PubChem BioAssay
Activity calls are given as the source filed them.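 Rule for the calls, unless noted: active = fluorescence slope after compound addition differing from the mean of all tested samples at 99.7% confidence, mostly higher but some lower; inactive = the rest.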

What was measured:
[1] = inhibitors of TNFa-induced NFkB p65 translocation, primary screen, imaging, HUVEC, MLSMR starter and 10KST1 sets (AID 438;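 active = inhibition above 20% together with a positive visual image hit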;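 note: compound added about 3h40 before a 20 min TNFalpha stimulation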;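 for inhibition: signal is the nuclear over cytoplasmic p65 intensity ratio per well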); conditions: HUVEC TNFa-induced p65 nuclear translocation; cell count: measured here: nuclei count (cytotoxicity indicator), at 2.08 µM; inhibition: at 2 µM, stronger effect = higher value, 0% TNFa-plus-vehicle, 100% no-TNFa wells
[2] = inhibitors of mutant huntingtin aggregation, primary screen, imaging, exon1htt(103Q)mCFP cells, high-content imaging (AID 483;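 active = visual image review flags a hit and inhibition of aggregation exceeds 20%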;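 note: compound exposure lasted 3 days before fixation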;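 for nuclei count: percent of the per-plate median nuclei count of sample wells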); conditions: exon1htt(103Q)mCFP cell line, aggregate imaging, at 2 µM; inhibition of aggregation: stronger effect = higher value; nuclei count: measured here: cell count, toxicity
[3] = inhibitors of E-selectin induction by TNFa, primary screen, imaging, HUVEC, immunofluorescence, MLSMR starter and 10KST1 sets (AID 487;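 active = visually confirmed hit in the image check and inhibition above 20%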;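 for inhibition: signal is fraction of cell area covered by stained E-selectin grains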;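 for nuclei count: 100% = median nuclei count of all wells on the same plate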); conditions: HUVEC TNFalpha-induced E-selectin immunofluorescence imaging, at 2 µM; inhibition: stronger effect = higher value; nuclei count: measured here: cell number, toxicity
[4] = molecular target: Voltage-gated potassium channel subunit beta-2 (Rattus norvegicus) (UniProt P62483); test: KvBeta enzyme negative modulators, primary screen, biochemical, NADPH fluorescence (AID 622;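 active = fluorescence slope higher than the sample average by over 3 SD, cut at about -0.22 in these data, passing the limit was not always enough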;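 note: slope of raw intensity against log time taken from 70 to 1610 s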); conditions: recombinant KvBeta, 4-cyanobenzaldehyde reduction, at 10 µM, stronger effect = higher value
[5] = molecular target: Voltage-gated potassium channel subunit beta-2 (Rattus norvegicus) (UniProt P62483); test: KvBeta positive modulators, primary screen, biochemical, NADPH fluorescence (AID 623;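 active = NADPH fluorescence slope more negative than the mean of all samples by about 3 SD, 99.7% confidence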;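 note: fluorescence intensity change per second fitted from 20 to 320 s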); conditions: Recombinant KvBeta, NADPH fluorescence decrease slope, 10 min; at 10 µM; stronger effect = lower value
[6] = molecular target: Muscarinic acetylcholine receptor M4 (Homo sapiens) (UniProt P08173); test: compounds altering M4/GIRK thallium flux, either direction, primary screen, M4 allosteric agonist project, cell-based, HEK293 M4/GIRK, BTC-AM (AID 625); conditions: at 10 µM, actives lie on both sides;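 note: thallium influx through GIRK channels coupled to M4 in HEK293 cells with BTC-AM dye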
Outline: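 Assay system: HEK293 cells with M4 receptor and GIRK channels / Controls: carbachol and DMSO controls / Schedule: 1 h dye loading, 2 min kinetic read / Technique: kinetic fluorescence with BTC-AM dye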

[7] = inhibitors of Sendai virus-induced IRF3 signaling, primary screen, TLR/RLR signaling modifier project, cell-based, Sendai virus stimulus, luciferase, 10K MLSCN set (AID 602276;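 active = inhibition at or above 50% at 10 µM; inactive = inhibition below 50%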;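 note: firefly luciferase from ISG56 promoter only with Renilla not read in this screen; 0% = Sendai virus plus DMSO and 100% = medium plus DMSO without virus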); conditions: HEK293 RL24 IRF3 luciferase reporter, at 10 µM, stronger effect = higher value
[8] = inhibitors of poly I:C-induced TLR3 signaling, primary screen, cell-based, poly I:C stimulus, luciferase, 10K MLSCN set (AID 602277;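 active = inhibition of the reporter signal at or above 50%; inactive = inhibition below 50%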); conditions: HEK293-TLR3 RL24 IRF3 luciferase reporter, at 10 µM, stronger effect = higher value

Chain of Muscarinic acetylcholine receptor M4 (Homo sapiens) (P08173 whole entry, looked up): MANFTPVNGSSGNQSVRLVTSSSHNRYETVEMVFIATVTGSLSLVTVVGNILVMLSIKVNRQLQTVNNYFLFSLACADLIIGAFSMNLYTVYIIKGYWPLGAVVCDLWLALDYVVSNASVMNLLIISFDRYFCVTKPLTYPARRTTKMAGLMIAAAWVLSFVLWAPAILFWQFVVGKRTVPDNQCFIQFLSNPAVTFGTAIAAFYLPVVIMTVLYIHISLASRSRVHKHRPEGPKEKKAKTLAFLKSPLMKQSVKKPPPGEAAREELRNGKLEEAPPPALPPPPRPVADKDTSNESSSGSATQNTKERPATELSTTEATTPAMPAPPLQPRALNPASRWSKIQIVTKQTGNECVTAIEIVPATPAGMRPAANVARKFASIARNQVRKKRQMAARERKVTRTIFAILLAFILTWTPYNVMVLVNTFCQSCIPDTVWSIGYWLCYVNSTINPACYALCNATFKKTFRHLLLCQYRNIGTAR
Chain of Voltage-gated potassium channel subunit beta-2 (Rattus norvegicus) (P62483 whole entry, looked up): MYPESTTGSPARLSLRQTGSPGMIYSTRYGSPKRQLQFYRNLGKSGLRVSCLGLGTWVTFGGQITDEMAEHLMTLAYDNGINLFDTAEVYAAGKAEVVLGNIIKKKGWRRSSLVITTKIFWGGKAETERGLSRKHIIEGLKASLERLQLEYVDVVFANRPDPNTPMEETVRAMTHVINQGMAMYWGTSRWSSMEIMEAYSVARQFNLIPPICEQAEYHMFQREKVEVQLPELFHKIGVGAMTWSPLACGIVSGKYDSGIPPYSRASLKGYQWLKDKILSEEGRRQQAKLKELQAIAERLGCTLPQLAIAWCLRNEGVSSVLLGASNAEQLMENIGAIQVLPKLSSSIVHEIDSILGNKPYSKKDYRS

SMILES | cell count [1] | inhibition [1] | inhibition of aggregation [2] | nuclei count [2] | inhibition [3] | nuclei count [3] | fluorescence slope [4] | NADPH fluorescence slope [5] | fluorescence slope [6] | inhibition [7] | inhibition [8]
CCSC1(SCC)N=C(N)C2(C#N)C(c3ccccc3)NC(C)=C(C)C12C#N (stereo not drawn) | 422 | 2% (inactive) | 13.7% (inactive) | 108% | -15.4% (inactive) | 120% | -0.401 (inactive) | -1.2e-05 (inactive) | 0.00608 (inactive) | 7.48% (inactive) | 17.3% (inactive)
CCOC(=O)c1ccc(NS(=O)(=O)c2ccc(SC)cc2)cc1 | 643 | -9% (inactive) | 4.8% (inactive) | 89% | -21.6% (inactive) | 88.3% | -0.48 (inactive) | -4.9e-05 (inactive) | 0.00382 (inactive) | 13.8% (inactive) | 16.1% (inactive)
CCOc1nc2ccccc2nc1NS(=O)(=O)c1ccccc1 | 769 | -4.2% (inactive) | 6.9% (inactive) | 126% | -10% (inactive) | 132% | -0.462 (inactive) | -0.000234 (inactive) | 0.00417 (inactive) | 15.8% (inactive) | 20% (inactive)
Cc1cc2oc(=O)cc(CN3CCCCC3)c2cc1C(C)C | 366 | -3.9% (inactive) | -20.2% (inactive) | 91.1% | 67.8% (active) | 56.9% | -0.56 (inactive) | -2.5e-05 (inactive) | 0.0051 (inactive) | 10.7% (inactive) | 40.9% (inactive)
Cc1nnc(SCC(=O)Nc2ccc3c4c(cccc24)CC3)n1C | 336 | 1.8% (inactive) | -11.5% (inactive) | 97.3% | -41.4% (inactive) | 108% | -0.24 (inactive) | -4.5e-05 (inactive) | 0.00568 (inactive) | 15.8% (inactive) | 5.58% (inactive)
Cn1c(=O)c2c(nc(SCCCO)n2Cc2ccccc2Cl)n(C)c1=O | 531 | 7.2% (inactive) | -0.4% (inactive) | 96% | 41% (inactive) | 92.6% | -0.424 (inactive) | 3e-05 (inactive) | 0.00759 (inactive) | 7.16% (inactive) | 22.9% (inactive)
Cc1c(NC(=O)C(C)OC(=O)C(NC(=O)c2ccco2)C(C)C)c(=O)n(-c2ccccc2)n1C (stereo not drawn) | 419 | -8% (inactive) | -12.5% (inactive) | 105% | -25.3% (inactive) | 106% | -0.276 (inactive) | -5.3e-05 (inactive) | 0.00712 (inactive) | 10.2% (inactive) | 14.1% (inactive)
COc1ccc(OC)c(NC(=O)CSc2ncccc2C(=O)O)c1 | 409 | 0% (inactive) | -10.4% (inactive) | 7.1% | -120% (inactive) | 125% | -0.495 (inactive) | -0.000268 (inactive) | 0.00462 (inactive) | -1.78% (inactive) | 9.5% (inactive)
O=C1CC(c2ccccc2)CC(O)=C1C=NCCCN1CCOCC1 (stereo not drawn) | 307 | 3.9% (inactive) | 22.3% (inactive) | 88.8% | 49.8% (inactive) | 69.3% | -0.466 (inactive) | -4e-06 (inactive) | 0.00557 (inactive) | 7.43% (inactive) | 9.1% (inactive)
COc1ccc(C2c3c(-c4ccccc4O)n[nH]c3C(=O)N2CCc2ccc(OC)c(OC)c2)cc1 (stereo not drawn) | 644 | -22.4% (inactive) | 17.2% (inactive) | 68.1% | -37.6% (inactive) | 114% | -0.616 (inactive) | 5.9e-06 (inactive) | 0.00748 (inactive) | 17.4% (inactive) | 21.5% (inactive)
CCN(CC)c1ccc(NC(=O)c2cncc(Br)c2)cc1 | 218 | 0.6% (inactive) | 28% (inactive) | 86.8% | -31.6% (inactive) | 104% | -0.59 (inactive) | -6e-05 (inactive) | 0.00416 (inactive) | -32.8% (inactive) | -129% (inactive)
Cc1c(NC(=O)c2cnn3c2NC(c2ccco2)CC3C(F)(F)F)c(=O)n(-c2ccccc2)n1C (stereo not drawn) | 436 | -1% (inactive) | 2.9% (inactive) | 101% | -27.3% (inactive) | 115% | -0.557 (inactive) | -2.6e-05 (inactive) | 0.00692 (inactive) | 15.2% (inactive) | 18.8% (inactive)
COC(=O)c1[nH]c2cc(OC)ccc2c1NC(=O)CN1CCOCC1 | 346 | 1.4% (inactive) | -17.1% (inactive) | 105% | -117% (inactive) | 117% | -0.535 (inactive) | -1.7e-05 (inactive) | 0.00517 (inactive) | 13.1% (inactive) | 7.58% (inactive)
O=S1(=O)C=CC(Nc2cccc(Cl)c2)C1 (stereo not drawn) | 682 | -1% (inactive) | -6.1% (inactive) | 97.2% | -7.5% (inactive) | 98.1% | -0.447 (inactive) | -6.1e-05 (inactive) | 0.0065 (inactive) | 22.9% (inactive) | 30.3% (inactive)
O=C(Cn1nnc(-c2cccs2)n1)OC1CCCCC1 | 298 | -4.7% (inactive) | -0.1% (inactive) | 98.6% | -108% (inactive) | 108% | -0.547 (inactive) | -9.5e-06 (inactive) | 0.00395 (inactive) | 11.6% (inactive) | 5.67% (inactive)
CCOC(=O)c1cnc(-n2nc(C)cc2C)nc1NC(C)c1ccccc1 (stereo not drawn) | 605 | -9.5% (inactive) | 8.7% (inactive) | 94.4% | 13.2% (inactive) | 93.5% | -0.57 (inactive) | -9.1e-05 (inactive) | 0.00529 (inactive) | 8.07% (inactive) | 0.674% (inactive)
CSC1=C(C#N)C(c2ccc(C)cc2)C2=C(CCCC2=O)N1 (stereo not drawn) | 322 | -15.9% (inactive) | -19.6% (inactive) | 100% | 17.3% (inactive) | 109% | -0.557 (inactive) | -5.6e-05 (inactive) | 0.00661 (inactive) | 8.18% (inactive) | 19.7% (inactive)
CCOc1ccccc1N1CCN(S(=O)(=O)c2cccc3nsnc23)CC1 | 453 | 3.9% (inactive) | -10.4% (inactive) | 94% | -6.6% (inactive) | 106% | -0.472 (inactive) | 2.9e-06 (inactive) | 0.00356 (inactive) | 22.8% (inactive) | 18.5% (inactive)
